Source: ChEMBL document CHEMBL1153560, “In vitro activities of doripenem and six comparator drugs against 423 aerobic and anaerobic bacterial isolates from infected diabetic foot wounds” (2008)
≈ marks a conversion by molar mass, not a printed value.

Tests used:
Format in all cases: functional
Parvimonas micra [1] = test: Antibacterial activity against Peptostreptococcus micros isolated from patient with diabetic foot infection assessed as percent resistant isolates after 44 to 48 hrs by agar dilution method
Outline: (§1)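 Agar dilution per CLSI M11-A7. Twofold drug dilutions made on the test day and added to molten agar. Replicator-applied inoculum of 10^5 CFU/spot. Drug-free control plates inoculated before and after each drug set. Incubation at 37°C for 44 to 48 h, anaerobic chamber. MIC taken as the lowest concentration giving no growth or a marked change in growth versus controls.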

Anaerococcus prevotii [2] = test: Antibacterial activity against Anaerococcus prevotii isolated from patient with diabetic foot infection after 44 to 48 hrs by agar dilution method
Outline: (§2)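 CLSI M11-A7 agar dilution: serial twofold drug dilutions made on the test day and added to molten agar. Spots of 10^5 CFU were applied by replicator, with drug-free control plates inoculated before and after each set. Incubation was 44 to 48 h at 37°C in an anaerobic chamber. MIC was the lowest concentration giving no growth or a marked change in growth versus controls.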

Parvimonas micra [3] = test: Antibacterial activity against Peptostreptococcus micros isolated from patient with diabetic foot infection after 44 to 48 hrs by agar dilution method; outline: as §2
Anaerococcus tetradius = test: Antibacterial activity against Anaerococcus tetradius isolated from patient with diabetic foot infection assessed as percent resistant isolates after 44 to 48 hrs by agar dilution method; outline: as §1
Prevotella bivia = test: Antibacterial activity against Prevotella bivia isolated from patient with diabetic foot infection assessed as percent resistant isolates after 44 to 48 hrs by agar dilution method; outline: as §1
Bacteroides ovatus = test: Antibacterial activity against Bacteroides ovatus isolated from patient with diabetic foot infection assessed as percent resistant isolates after 44 to 48 hrs by agar dilution method; outline: as §1
[4] = system: Parabacteroides distasonis; test: Antibacterial activity against Parabacteroides distasonis isolated from patient with diabetic foot infection after 44 to 48 hrs by agar dilution method; outline: as §2
[5] = system: Porphyromonas asaccharolytica; test: Antibacterial activity against Porphyromonas asaccharolyticus isolated from patient with diabetic foot infection after 44 to 48 hrs by agar dilution method; outline: as §2
Finegoldia magna [6] = test: Antibacterial activity against Finegoldia magna isolated from patient with diabetic foot infection after 44 to 48 hrs by agar dilution method; outline: as §2
[7] = system: Enterocloster clostridioformis; test: Antibacterial activity against Clostridium clostridioforme isolated from patient with diabetic foot infection assessed as percent resistant isolates after 44 to 48 hrs by agar dilution method; outline: as §1
Parabacteroides merdae = test: Antibacterial activity against Parabacteroides merdae isolated from patient with diabetic foot infection assessed as percent resistant isolates after 44 to 48 hrs by agar dilution method; outline: as §1
Anaerococcus vaginalis = test: Antibacterial activity against Anaerococcus vaginalis isolated from patient with diabetic foot infection after 44 to 48 hrs by agar dilution method; outline: as §2
[8] = system: Clostridium malenominatum; test: Antibacterial activity against Clostridium malenominatum isolated from patient with diabetic foot infection assessed as percent resistant isolates after 44 to 48 hrs by agar dilution method; outline: as §1
[Clostridium] innocuum [9] = Antibacterial activity against Clostridium innocuum isolated from patient with diabetic foot infection assessed as percent resistant isolates after 44 to 48 hrs by agar dilution method; outline: as §1
[10] = system: Peptostreptococcus anaerobius; test: Antibacterial activity against Peptostreptococcus anaerobius isolated from patient with diabetic foot infection assessed as percent resistant isolates after 44 to 48 hrs by agar dilution method; outline: as §1
[11] = system: Enterocloster clostridioformis; test: Antibacterial activity against Clostridium clostridioforme isolated from patient with diabetic foot infection after 44 to 48 hrs by agar dilution method; outline: as §2
Anaerococcus prevotii [12] = test: Antibacterial activity against Anaerococcus prevotii isolated from patient with diabetic foot infection assessed as percent resistant isolates after 44 to 48 hrs by agar dilution method; outline: as §1
[Clostridium] innocuum [13] = Antibacterial activity against Clostridium innocuum isolated from patient with diabetic foot infection after 44 to 48 hrs by agar dilution method; outline: as §2
[14] = system: Peptoniphilus asaccharolyticus; test: Antibacterial activity against Peptoniphilus asaccharolyticus isolated from patient with diabetic foot infection after 44 to 48 hrs by agar dilution method; outline: as §2
Clostridium cadaveris = test: Antibacterial activity against Clostridium cadaveris isolated from patient with diabetic foot infection assessed as percent resistant isolates after 44 to 48 hrs by agar dilution method; outline: as §1
Clostridium perfringens = test: Antibacterial activity against Clostridium perfringens isolated from patient with diabetic foot infection after 44 to 48 hrs by agar dilution method; outline: as §1
Bacteroides fragilis [15] = test: Antibacterial activity against Bacteroides fragilis isolated from patient with diabetic foot infection after 44 to 48 hrs by agar dilution method; outline: as §2
[16] = system: Peptostreptococcus anaerobius; test: Antibacterial activity against Peptostreptococcus anaerobius isolated from patient with diabetic foot infection after 44 to 48 hrs by agar dilution method; outline: as §2
Cutibacterium acnes = test: Antibacterial activity against Propionibacterium acnes isolated from patient with diabetic foot infection after 44 to 48 hrs by agar dilution method; outline: as §2
[17] = system: Clostridium malenominatum; test: Antibacterial activity against Clostridium malenominatum isolated from patient with diabetic foot infection after 44 to 48 hrs by agar dilution method; outline: as §2
Porphyromonas somerae [18] = test: Antibacterial activity against Porphyromonas somerae isolated from patient with diabetic foot infection after 44 to 48 hrs by agar dilution method; outline: as §2
[19] = system: Bacteroides thetaiotaomicron; test: Antibacterial activity against Bacteroides thetaiotaomicron isolated from patient with diabetic foot infection assessed as percent resistant isolates after 44 to 48 hrs by agar dilution method; outline: as §1
Finegoldia magna [20] = test: Antibacterial activity against Finegoldia magna isolated from patient with diabetic foot infection assessed as percent resistant isolates after 44 to 48 hrs by agar dilution method; outline: as §1
[21] = system: Bacteroides thetaiotaomicron; test: Antibacterial activity against Bacteroides thetaiotaomicron isolated from patient with diabetic foot infection after 44 to 48 hrs by agar dilution method; outline: as §2
Bacteroides stercoris = test: Antibacterial activity against Bacteroides stercoris isolated from patient with diabetic foot infection after 44 to 48 hrs by agar dilution method; outline: as §2
Bacteroides fragilis [22] = test: Antibacterial activity against Bacteroides fragilis isolated from patient with diabetic foot infection assessed as percent resistant isolates after 44 to 48 hrs by agar dilution method; outline: as §1
Bacteroides uniformis [23] = test: Antibacterial activity against Bacteroides uniformis isolated from patient with diabetic foot infection after 44 to 48 hrs by agar dilution method; outline: as §2
[24] = system: Anaerocolumna aminovalerica; test: Antibacterial activity against Clostridium aminovalericum isolated from patient with diabetic foot infection after 44 to 48 hrs by agar dilution method; outline: as §2
Phocaeicola vulgatus = test: Antibacterial activity against Bacteroides vulgatus isolated from patient with diabetic foot infection after 44 to 48 hrs by agar dilution method; outline: as §2
Porphyromonas somerae [25] = test: Antibacterial activity against Porphyromonas somerae isolated from patient with diabetic foot infection assessed as percent resistant isolates after 44 to 48 hrs by agar dilution method; outline: as §1
[26] = system: Porphyromonas asaccharolytica; test: Antibacterial activity against Porphyromonas asaccharolyticus isolated from patient with diabetic foot infection assessed as percent resistant isolates after 44 to 48 hrs by agar dilution method; outline: as §1
Bacteroides uniformis [27] = test: Antibacterial activity against Bacteroides uniformis isolated from patient with diabetic foot infection assessed as percent resistant isolates after 44 to 48 hrs by agar dilution method; outline: as §1

C[C@@H](O)[C@H]1C(=O)N2C(C(=O)O)=C(SCCNC=N)C[C@H]12 [IMIPENEM ANHYDROUS]
Activity (Parvimonas micra [1]): 0% | MIC50 (Anaerococcus prevotii [2]): ≤ 0.015 µg/mL | MIC90 (Anaerococcus prevotii [2]): 0.03 µg/mL (≈ 0.1 µM) | MIC50 (Parvimonas micra [3]): 0.03 µg/mL (≈ 0.1 µM) | MIC90 (Parvimonas micra [3]): 0.06 µg/mL (≈ 0.2 µM) | Activity (Anaerococcus tetradius): 0% | Activity (Prevotella bivia): 0% | Activity (Bacteroides ovatus): 0% | MIC50 [4]: 0.5 µg/mL (≈ 1.67 µM) | MIC90 [4]: 1 µg/mL (≈ 3.34 µM) | MIC50 [5]: < 0.015 µg/mL | MIC90 [5]: ≤ 0.015 µg/mL | MIC50 (Finegoldia magna [6]): 0.03 µg/mL (≈ 0.1 µM) | MIC90 (Finegoldia magna [6]): 0.06 µg/mL (≈ 0.2 µM) | Activity [7]: 0% | Activity (Parabacteroides merdae): 0% | MIC50 (Anaerococcus vaginalis): ≤ 0.015 µg/mL | MIC90 (Anaerococcus vaginalis): 0.03 µg/mL (≈ 0.1 µM) | Activity [8]: 0% | Activity ([Clostridium] innocuum [9]): 0% | Activity [10]: 0% | MIC50 [11]: 0.25 µg/mL (≈ 0.835 µM) | MIC90 [11]: 2 µg/mL (≈ 6.68 µM) | Activity (Anaerococcus prevotii [12]): 0% | MIC50 ([Clostridium] innocuum [13]): 0.25 µg/mL (≈ 0.835 µM) | MIC90 ([Clostridium] innocuum [13]): 2 µg/mL (≈ 6.68 µM) | MIC50 [14]: ≤ 0.015 µg/mL | MIC90 [14]: 0.03 µg/mL (≈ 0.1 µM) | Activity (Clostridium cadaveris): 0% | MIC50 (Clostridium perfringens): 0.06 µg/mL (≈ 0.2 µM) | MIC90 (Clostridium perfringens): 0.125 µg/mL (≈ 0.418 µM) | MIC50 (Bacteroides fragilis [15]): 0.125 µg/mL (≈ 0.418 µM) | MIC90 (Bacteroides fragilis [15]): 0.125 µg/mL (≈ 0.418 µM) | MIC50 [16]: 0.03 µg/mL (≈ 0.1 µM) | MIC90 [16]: 0.06 µg/mL (≈ 0.2 µM) | MIC50 (Cutibacterium acnes): ≤ 0.015 µg/mL | MIC90 (Cutibacterium acnes): ≤ 0.015 µg/mL | MIC50 [17]: 0.25 µg/mL (≈ 0.835 µM) | MIC90 [17]: 2 µg/mL (≈ 6.68 µM) | MIC50 (Porphyromonas somerae [18]): < 0.015 µg/mL | MIC90 (Porphyromonas somerae [18]): ≤ 0.015 µg/mL | Activity [19]: 0% | Activity (Finegoldia magna [20]): 0% | MIC50 [21]: 0.5 µg/mL (≈ 1.67 µM) | MIC90 [21]: 1 µg/mL (≈ 3.34 µM) | MIC50 (Bacteroides stercoris): 0.5 µg/mL (≈ 1.67 µM) | MIC90 (Bacteroides stercoris): 1 µg/mL (≈ 3.34 µM) | Activity (Bacteroides fragilis [22]): 0% | MIC50 (Bacteroides uniformis [23]): 0.5 µg/mL (≈ 1.67 µM) | MIC90 (Bacteroides uniformis [23]): 1 µg/mL (≈ 3.34 µM) | MIC50 [24]: 0.25 µg/mL (≈ 0.835 µM) | MIC90 [24]: 2 µg/mL (≈ 6.68 µM) | MIC50 (Phocaeicola vulgatus): 0.5 µg/mL (≈ 1.67 µM) | MIC90 (Phocaeicola vulgatus): 1 µg/mL (≈ 3.34 µM) | Activity (Porphyromonas somerae [25]): 0% | Activity [26]: 0% | Activity (Bacteroides uniformis [27]): 0%

C[C@@H](O)[C@H]1C(=O)N2C(C(=O)O)=C(S[C@@H]3CN[C@H](CNS(N)(=O)=O)C3)[C@H](C)[C@H]12 [DORIPENEM]
Activity (Parvimonas micra [1]): 0% | MIC50 (Anaerococcus prevotii [2]): ≤ 0.015 µg/mL | MIC90 (Anaerococcus prevotii [2]): 0.06 µg/mL (≈ 0.143 µM) | MIC50 (Parvimonas micra [3]): 0.06 µg/mL (≈ 0.143 µM) | MIC90 (Parvimonas micra [3]): 0.25 µg/mL (≈ 0.595 µM) | Activity (Anaerococcus tetradius): 0% | Activity (Prevotella bivia): 0% | Activity (Bacteroides ovatus): 0% | MIC50 [4]: 0.25 µg/mL (≈ 0.595 µM) | MIC90 [4]: 1 µg/mL (≈ 2.38 µM) | MIC50 [5]: ≤ 0.015 µg/mL | MIC90 [5]: 0.03 µg/mL (≈ 0.0713 µM) | MIC50 (Finegoldia magna [6]): 0.06 µg/mL (≈ 0.143 µM) | MIC90 (Finegoldia magna [6]): 0.125 µg/mL (≈ 0.297 µM) | Activity [7]: 0% | Activity (Parabacteroides merdae): 0% | MIC50 (Anaerococcus vaginalis): ≤ 0.015 µg/mL | MIC90 (Anaerococcus vaginalis): 0.06 µg/mL (≈ 0.143 µM) | Activity [8]: 0% | Activity ([Clostridium] innocuum [9]): 0% | Activity [10]: 0% | MIC50 [11]: 0.06 µg/mL (≈ 0.143 µM) | MIC90 [11]: 1 µg/mL (≈ 2.38 µM) | Activity (Anaerococcus prevotii [12]): 0% | MIC50 ([Clostridium] innocuum [13]): 0.06 µg/mL (≈ 0.143 µM) | MIC90 ([Clostridium] innocuum [13]): 1 µg/mL (≈ 2.38 µM) | MIC50 [14]: ≤ 0.015 µg/mL | MIC90 [14]: 0.06 µg/mL (≈ 0.143 µM) | Activity (Clostridium cadaveris): 0% | MIC50 (Clostridium perfringens): ≤ 0.015 µg/mL | MIC90 (Clostridium perfringens): 0.03 µg/mL (≈ 0.0713 µM) | MIC50 (Bacteroides fragilis [15]): 0.25 µg/mL (≈ 0.595 µM) | MIC90 (Bacteroides fragilis [15]): 0.25 µg/mL (≈ 0.595 µM) | MIC50 [16]: 0.06 µg/mL (≈ 0.143 µM) | MIC90 [16]: 0.25 µg/mL (≈ 0.595 µM) | MIC50 (Cutibacterium acnes): 0.06 µg/mL (≈ 0.143 µM) | MIC90 (Cutibacterium acnes): 0.125 µg/mL (≈ 0.297 µM) | MIC50 [17]: 0.06 µg/mL (≈ 0.143 µM) | MIC90 [17]: 1 µg/mL (≈ 2.38 µM) | MIC50 (Porphyromonas somerae [18]): ≤ 0.015 µg/mL | MIC90 (Porphyromonas somerae [18]): 0.03 µg/mL (≈ 0.0713 µM) | Activity [19]: 0% | Activity (Finegoldia magna [20]): 0% | MIC50 [21]: 0.25 µg/mL (≈ 0.595 µM) | MIC90 [21]: 1 µg/mL (≈ 2.38 µM) | MIC50 (Bacteroides stercoris): 0.25 µg/mL (≈ 0.595 µM) | MIC90 (Bacteroides stercoris): 1 µg/mL (≈ 2.38 µM) | Activity (Bacteroides fragilis [22]): 0% | MIC50 (Bacteroides uniformis [23]): 0.25 µg/mL (≈ 0.595 µM) | MIC90 (Bacteroides uniformis [23]): 1 µg/mL (≈ 2.38 µM) | MIC50 [24]: 0.06 µg/mL (≈ 0.143 µM) | MIC90 [24]: 1 µg/mL (≈ 2.38 µM) | MIC50 (Phocaeicola vulgatus): 0.25 µg/mL (≈ 0.595 µM) | MIC90 (Phocaeicola vulgatus): 1 µg/mL (≈ 2.38 µM) | Activity (Porphyromonas somerae [25]): 0% | Activity [26]: 0% | Activity (Bacteroides uniformis [27]): 0%
